A selection: hits, their analogues and other compounds. The true share with any hit is near 4.3%.
GalR3 antag: antagonists of human GalR3 | O60755 | HEK293 GalR3-CNG cAMP membrane potential fluorescence; galR3 body fused to GalR1 C-terminus | inhibition, % at 3 µM | 360,000 compounds, 0.44% hits;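 active = inhibition above the screen-wide average plus 3 SD, cut at about 13% in these data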;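 note: forskolin and galanin both at EC90 stimulate the cells; cAMP rise reported by CNG channel membrane potential dye signal; 0% = forskolin plus galanin with DMSO and 100% = forskolin alone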
Target sequence (O60755 1-299 limits assumed): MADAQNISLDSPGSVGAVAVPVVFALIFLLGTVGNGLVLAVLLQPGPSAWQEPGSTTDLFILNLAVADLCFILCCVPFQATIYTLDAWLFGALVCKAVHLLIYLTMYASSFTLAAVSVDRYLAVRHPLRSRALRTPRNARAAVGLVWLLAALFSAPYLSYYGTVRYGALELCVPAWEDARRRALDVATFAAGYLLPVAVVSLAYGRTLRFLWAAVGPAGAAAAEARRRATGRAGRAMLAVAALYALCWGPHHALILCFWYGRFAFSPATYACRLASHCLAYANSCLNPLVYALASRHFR
OX1R antag-1: human HCRTR1 antagonism. AID 434989. 330,000 compounds, 0.43% hits. inhibition, % at 5 µM. O43613. CHO/OX1R cells, Fluo-8 calcium fluorescence, orexin A;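 active = inhibition above its plate's threshold, mean inhibition of all tested compounds on the plate plus 3 SD, cut at about 37% in these data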;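 note: 0% = orexin A challenge wells and 100% = SB-334867-A antagonist wells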
Target sequence (O43613 whole entry, looked up): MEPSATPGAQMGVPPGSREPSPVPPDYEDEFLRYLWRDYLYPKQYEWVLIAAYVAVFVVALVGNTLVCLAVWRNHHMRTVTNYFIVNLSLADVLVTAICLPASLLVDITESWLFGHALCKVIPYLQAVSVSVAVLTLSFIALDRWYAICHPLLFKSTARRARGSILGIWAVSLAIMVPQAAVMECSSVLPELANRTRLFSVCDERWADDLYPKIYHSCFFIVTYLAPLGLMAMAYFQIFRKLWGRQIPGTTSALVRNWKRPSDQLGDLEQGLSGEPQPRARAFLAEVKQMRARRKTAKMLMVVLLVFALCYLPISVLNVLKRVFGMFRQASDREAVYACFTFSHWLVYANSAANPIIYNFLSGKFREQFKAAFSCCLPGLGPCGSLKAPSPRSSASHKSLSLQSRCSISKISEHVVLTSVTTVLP
CHO parental Ca: counter-screen: ATP calcium response change in parental CHO cells; 330,000 compounds, 0.63% hits; parental CHO-K1, ATP-induced calcium, Fluo-8 fluorescence; inhibition, % at 5.6 µM;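 active = inhibition above that plate's mean sample inhibition plus 3 SD, cut at about 26% in these data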;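 note: 0% = ATP-challenged DMSO wells and 100% = DMSO wells without ATP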
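Material – parental CHO cells · Reagent – ATP stimulus · Compound – single nominal dose of 5.6 µM per compound · Detection – Fluo-8 fluorescence · Read-out basis – percent inhibition of calcium signal · Controls – ATP-challenged DMSO wells low, unchallenged DMSO wells high · Repeats – no replicates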
OX1R antag-2: antagonists of human orexin 1 receptor (OX1R); OX1R-expressing cells, FRET antagonist read-out; AID 485270; inhibition, % at 6.6 µM; 330,000 compounds, 1.8% hits; O43613; in the data active = inhibition mostly above about 38%, no sharp cut-off; inactive = mostly below about 40%;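 note: 0% = agonist challenge alone and 100% = reference antagonist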
TAAR1 antagonist: human TAAR1 antagonism; CHO RD-HGA16 TAAR1, Fluo-8 calcium fluorescence, antagonist; Q96RJ0; 360,000 compounds, 1.5% hits; AID 624466; inhibition, % at 3 µM;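 active = inhibition above a per-plate cutoff, the mean inhibition of test compounds on that plate plus 3 SD, cut at about 49% in these data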;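 note: 0% = DMSO plus EC80 beta-PEA response and 100% = DMSO alone without agonist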
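Material: CHO RD-HGA16 cells bearing hTAAR1; compound dosing: one-point dosing, 3 µM nominal final; schedule: dye loading 75 min at 37 °C, then 30 min room temperature; measured by: calcium fluorescence with Fluo-8; control set: vehicle and agonist controls; replication: n of 1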
TAAR1 agonist: human TAAR1 agonism. Q96RJ0. CHO RD-HGA16 TAAR1, Fluo-8 calcium fluorescence; vehicle wells 0%, saturating PEA agonist 100%. 360,000 compounds, 0.99% hits. activation, % at 3 µM;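 active = activation above the mean activation of all test compounds in the run plus 3 SD, cut at about 38% in these data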
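System: CHO RD-HGA16 cells carrying human TAAR1 plus Gα16; Incubation: 17-24 h seeding, 75 min 37 °C dye, 30 min RT; Measured by: Fluo-8 fluorescence, 5 s baseline then 140 s kinetic read; Control set: DMSO and PEA EC100; Replication: single well for each compound.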
OX1R HTRF conf: OX1R (human) antagonism, HTRF confirmed. shares compounds with OX1R antag-2. OX1R-expressing cells, HTRF antagonist assay. inhibition, % at 6.6 µM. 1,800 compounds, 49% hits; in the data active = inhibition above about 55%;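 note: CHO cells expressing OX1R stimulated with orexin A at about EC80; 0% = agonist challenge alone and 100% = reference antagonist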
CHO-K1 HTRF: counter-screen: parental CHO-K1 HTRF response; shares compounds with OX1R antag-2; parental CHO-K1 cells, HTRF counterscreen; inhibition, % at 6.6 µM; 1,800 compounds, 48% hits; AID 493232; in the data active = inhibition above about 17%;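 note: 0% = agonist challenge with vehicle and 100% = vehicle alone without agonist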
nonsel antag count: nonselective antagonism, TAAR1 counter-screen | inhibition, % at 3 µM | 2,400 compounds, 77% hits | counterscreen cell line, calcium fluorescence, antagonist mode | shares compounds with TAAR1 antagonist | AID 651780; in the data active = inhibition above about 22%;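 note: CHO-Ga16 host cells stimulated with ATP at an EC80 level; 0% = agonist EC80 plus vehicle and 100% = vehicle without agonist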
TAAR1 antag conf: human TAAR1 antagonism, confirmed; 2,400 compounds, 40% hits; TAAR1-expressing cells, fluorescence antagonist read-out; shares compounds with TAAR1 antagonist; inhibition, % at 3 µM; in the data active = inhibition above about 49%;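 note: CHO-Ga16 host cells challenged with agonist PEA near its EC80; 0% = agonist at EC80 plus vehicle and 100% = vehicle with no agonist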
Ga16 ag counter: nonselective Ga16 agonist in TAAR1 antagonist counter-screen; shares compounds with TAAR1 antagonist; Ga16-expressing cells, calcium fluorescence, agonist counterscreen; activation, % at 3 µM; 2,400 compounds, 18% hits; in the data active = activation above about 12%;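 note: 0% = vehicle wells and 100% = saturating stimulus response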
TAAR1 ag counter: activates human TAAR1 in antagonist counter-screen. activation, % at 3 µM. 2,400 compounds, 2% hits. shares compounds with TAAR1 antagonist. AID 651955. hTAAR1 cell line, fluorescence activation, agonist mode; in the data active = activation above about 37%;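 note: CHO cells stably expressing TAAR1 with calcium dye readout; 0% = DMSO vehicle and 100% = full agonist response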
GalR3 conf: confirmation of human galanin receptor 3 antagonists | shares compounds with GalR3 antag | HEK293 GalR3 CNG cAMP biosensor, membrane potential fluorescence; galR3 fused to GalR1 carboxy tail; challenged with forskolin and galanin at EC90 | inhibition, % at 3 µM | 1,600 compounds, 59% hits;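 active = inhibition above the primary screen's cutoff, the mean inhibition of all screened compounds plus 3 SD, cut at about 13% in these data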;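 note: 0% = forskolin plus galanin and 100% = forskolin alone with DMSO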
HEK-CNG parental: counter-screen for GalR3 antagonists: nonspecific agonists in parental HEK-CNG cells | activation, % at 3 µM | AID 652268 | 1,600 compounds, 10% hits | HEK293-CNG parental cells, cAMP membrane potential fluorescence; normalised: DMSO wells 0%, forskolin wells 100% | shares compounds with GalR3 antag; in the data active = activation above about 1.3%
Numbers without * were called inactive; . = no result given.

SMILES	GalR3 antag	OX1R antag-1	CHO parental Ca	OX1R antag-2	TAAR1 antagonist	TAAR1 agonist	nonsel antag count	TAAR1 antag conf	Ga16 ag counter	TAAR1 ag counter	others
COc1ccc2nc(-c3ccc(CN4CCC(n5nnc6ccccc65)CC4)cc3)c(-c3ccccc3)nc2c1	-8.1	.	.	.	50.5*	0.8	18.0	29.4	2.9	7.9
C#CCN(C)C(C)Cc1ccccc1 (stereo not drawn)	.	2.1	-9.7	5.7	-9.6	4.4	.	.	.	.
CCCc1nc2ccc(Br)cc2c(=O)n1-c1ccc([N+](=O)[O-])c(C(F)(F)F)c1	5.8	-4.4	10.0	45.2	4.8	13.1	.	.	.	.
CC1C(c2ccccc2)OC(=O)N1C (stereo not drawn)	-4.8	.	.	.	6.5	-0.3	.	.	.	.
O=C1NC(=O)C(=Cc2ccc(N3CCOCC3)o2)C(=O)N1	-4.8	-15.1	2.6	92.2*	-0.1	20.5	.	.	.	.	OX1R HTRF conf=49.6;CHO-K1 HTRF=99.2*
Cc1ccc(OC(=O)N(C)C[C@H]2OCc3cnnn3CCCC(=O)N([C@@H](C)CO)C[C@H]2C)cc1	-3.7	.	.	.	1.2	0.9	.	.	.	.
C=C1C(C)C2C(Cc3ccccc3)NC(=O)C23OC(=O)/C=C/C(O)CCCC(C)C/C=C/C3C1O (stereo not drawn)	-2.2	.	.	.	69.8*	17.6	20.8	50.1*	13.2*	15.5
CCC(=NCc1cc(OC)cc(OC)c1)c1c(O)n(C)c(=O)n(C)c1=O	-6.7	-4.2	-6.4	11.2	11.1	14.3	.	.	.	.
O=C(O)c1cccc(N=Nc2c(O)[nH]c(=O)[nH]c2=O)c1	-3.9	3.3	-12.9	137.7*	-10.7	-0.1	.	.	.	.	OX1R HTRF conf=61.8*;CHO-K1 HTRF=92.3*
Nc1cc(Cl)c2nonc2c1[N+](=O)[O-]	35.3*	31.1	25.0	113.3*	12.2	-1.6	.	.	.	.	OX1R HTRF conf=84.8*;CHO-K1 HTRF=84.5*;GalR3 conf=20.2*;HEK-CNG parental=0.9
O=P(Nc1cccc(F)c1)(Oc1ccccc1F)Oc1ccccc1F	-5.6	-23.3	-12.9	6.0	89.7*	2.9	28.6*	66.8*	11.3	9.3
O=C(CCN1CC1)OCCOC(=O)CCN1CC1	-4.0	.	.	.	4.6	0.8	.	.	.	.
Cc1ccc2nc(-c3ccc(CN4CCC(n5nnc6ccccc65)CC4)cc3)c(-c3ccccc3)nc2c1	-3.2	.	.	.	74.8*	0.7	27.1*	37.7	2.5	-0.2
CC(=O)N1CN2CN(C(C)=O)CC(C(=O)c3ccc([N+](=O)[O-])cc3)(C2)C1	0.6	-8.3	-3.2	93.4*	-12.6	2.3	.	.	.	.	OX1R HTRF conf=58.5*;CHO-K1 HTRF=52.4*
Cc1ccc(C(=O)O)cc1N=Nc1c(O)[nH]c(=O)[nH]c1=O	0.1	3.5	-2.6	154.1*	-11.1	1.7	.	.	.	.	OX1R HTRF conf=57.5*;CHO-K1 HTRF=100.7*
CC(=O)C1C(N2CC2)CC2C3CC=C4CC(O)CCC4(C)C3CCC21C (stereo not drawn)	-3.2	.	.	.	-24.6	0.5	.	.	.	.
COc1ccc(-n2nnnc2C(c2ccccc2)N2CCC3(CC2)C(=O)NCN3c2ccccc2)cc1 (stereo not drawn)	-4.8	.	.	.	33.5	0.2	.	.	.	.
N#CC1=C(N)Oc2c(c(=O)sc3ccccc23)C1c1cccnc1 (stereo not drawn)	-0.8	-20.3	-1.8	-1.3	-51.8	3.2	.	.	.	.
CCOC(=O)Cn1cc(C(=O)c2ccccc2F)c2ccccc21	-2.4	-19.6	-16.1	9.7	4.6	-2.8	.	.	.	.
FC(F)(F)c1cccc(NC2=NCCS2)c1	-6.1	.	.	.	6.2	1.9	.	.	.	.
O=c1[nH]c(O)c(N=Nc2ccc([N+](=O)[O-])cc2)c(=O)[nH]1	0.1	-24.6	1.7	88.8*	7.7	6.7	.	.	.	.	OX1R HTRF conf=61.9*;CHO-K1 HTRF=98.6*
COC(=O)C1=C(c2ccc(F)cc2OCc2ccccc2)C[C@@H]2CC[C@H]1N2C(=O)NCCOc1ccc(OC)cc1	-10.8	14.5	-7.8	6.4	59.1*	4.8	18.2	26.1	2.4	2.1
Cc1ccc2nc(C)n(-c3ccc(F)cc3)c(=O)c2c1	-7.6	-15.2	-0.7	5.7	15.8	0.0	.	.	.	.
COc1ccccc1-n1c(O)c(/C=N/NC(=S)Nc2ccccc2)c(=O)[nH]c1=S	0.6	0.0	-1.1	9.7	21.7	0.4	.	.	.	.
COc1cccc(NP(=O)(Oc2ccc(Cl)cc2)Oc2ccc(Cl)cc2)c1	-9.0	-10.6	-16.0	7.1	58.8*	5.9	14.0	47.5	6.5	11.4
SMILES	GalR3 antag	OX1R antag-1	CHO parental Ca	OX1R antag-2	TAAR1 antagonist	TAAR1 agonist	nonsel antag count	TAAR1 antag conf	Ga16 ag counter	TAAR1 ag counter	others
CCOC(=O)CC1c2ccccc2-n2nncc2CN1CC1CCCCC1 (stereo not drawn)	-7.6	.	.	.	-12.1	3.5	.	.	.	.
COC(=O)C1C2c3ccccc3C(c3ccccc32)C1(C)C(=O)OC (stereo not drawn)	-3.2	.	.	.	-3.3	0.5	.	.	.	.
CC(=O)C1CCC2C3CCC4CC(O)CCC4(C)C3C(O)CC12C (stereo not drawn)	-3.1	.	.	.	-2.4	5.1	.	.	.	.
CCC(C)N1C(=O)NC(=O)C2(Cc3c(ccc4ccccc34)N(C)C2)C1=O (stereo not drawn)	-2.2	-23.5	-34.8	71.7	56.0*	23.1	32.9*	51.7*	8.8	7.9
COC(=O)C1=C(c2ccc(F)cc2OCc2ccccc2)C[C@@H]2CC[C@H]1N2C(=O)NCCOc1ccccc1	-6.9	43.4	-2.9	20.2	69.4*	11.1	20.8	41.4	13.1*	13.1
CCOC(=O)Cn1cc([N+](=O)[O-])nc1[N+](=O)[O-]	3.5	-13.5	-0.2	92.3*	2.5	2.2	.	.	.	.	OX1R HTRF conf=42.1;CHO-K1 HTRF=53.2*

Screening results (PubChem BioAssay)
